The first assay concerns the target T1, Platelet-activating factor acetylhydrolase (Homo sapiens, UniProt Q13093).
T1 sequence (Q13093 whole entry): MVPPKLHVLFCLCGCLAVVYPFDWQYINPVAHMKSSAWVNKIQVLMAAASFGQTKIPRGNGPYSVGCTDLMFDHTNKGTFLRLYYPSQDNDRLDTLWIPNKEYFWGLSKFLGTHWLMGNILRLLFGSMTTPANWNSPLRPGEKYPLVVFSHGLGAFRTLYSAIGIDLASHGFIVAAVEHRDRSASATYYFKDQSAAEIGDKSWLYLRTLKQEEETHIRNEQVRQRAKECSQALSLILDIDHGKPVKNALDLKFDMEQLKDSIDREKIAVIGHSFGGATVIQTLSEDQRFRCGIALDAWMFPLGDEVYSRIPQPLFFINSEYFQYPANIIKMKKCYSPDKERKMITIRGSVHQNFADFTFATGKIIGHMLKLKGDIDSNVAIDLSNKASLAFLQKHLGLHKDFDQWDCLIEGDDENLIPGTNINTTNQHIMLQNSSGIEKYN
Kind of assay: Inhibition of isolated human lipoprotein associated phospholipase A2.
A word on the IC50: it is the midpoint of a concentration-inhibition curve. For `CCCCCCCCCCCCCCCCCCNC(=O)CCCn1cc(Cc2cncnc2)c(=O)nc1SCc1ccc(F)cc1`, half-maximal inhibition (IC50) was put at 4 nM.

The compound `O=C(CCCCCCCSc1nc(=O)c(Cc2cncnc2)cn1CCCc1ccccc1)c1ccc(Cl)cc1` displayed an IC50 of 90 nM. Still for that read-out and setting: the result for `COCCn1cc(Cc2cncnc2)c(=O)nc1SCCCCCCCC(=O)c1ccc(Cl)cc1` reads 110 nM; that for `Cn1cc(Cc2cncnc2)c(=O)nc1SCc1ccccc1`, 660 nM; that for `O=C(CCCCCCCSc1nc(=O)c(Cc2cncnc2)cn1Cc1cccs1)c1ccc(Cl)cc1`, 11 nM. The same measure, in the same setting: the result for `O=c1nc(SCc2ccc(F)cc2)n(CCc2ccccc2)cc1Cc1cncnc1` reads 200 nM; that for `CCCCCCCN(C)C(=O)CCCn1cc(Cc2cncnc2)c(=O)nc1SCc1ccc(F)cc1`, 3 nM; that for `Cn1cc(Cc2cncnc2)c(=O)nc1SCCCCCCCC(=O)c1ccc(Cl)cc1`, 19 nM. The same measure, in the same setting: the result for `CCCCCCCNC(=O)NCCn1cc(Cc2cncnc2)c(=O)nc1SCc1ccc(F)cc1` reads 70 nM; that for `CCCCCCCC/C=C/CCCCCCCCNC(=O)CCCn1cc(Cc2cncnc2)c(=O)nc1SCc1ccc(F)cc1`, 0.7 nM; that for `O=C(CCCCCCCSc1nc(=O)c(Cc2cncnc2)cn1Cc1ccccc1)c1ccc(Cl)cc1`, 36 nM.

Consider `O=C(CCCCCCCSc1nc(=O)c(Cc2cncnc2)cn1Cc1ccco1)c1ccc(Cl)cc1`, for which the IC50 came to 16 nM.

`CCCCCCCCC=CCCCCCCCCNC(=O)CCCn1cc(Cc2cncnc2)c(=O)nc1SCc1ccc(F)cc1` registered a 50% inhibitory concentration (IC50) of 0.4 nM. Against the preceding compound, the IC50 is about 40-fold lower. Same read-out and setting: next, `CCn1cc(Cc2cncnc2)c(=O)nc1SCCCCCCCC(=O)c1ccc(Cl)cc1`: 39 nM; `CCCCCCCCCCCn1cc(Cc2cncnc2)c(=O)nc1SCc1ccc(F)cc1`: 19 nM. On the same count and under the same terms, the result for `O=c1nc(SCc2cccc(Cl)c2)n(Cc2ccco2)cc1Cc1cncnc1` reads 960 nM. Still for that read-out and setting: the result for `CCCCCCCCCCNC(=O)CCCn1cc(Cc2cncnc2)c(=O)nc1SCc1ccc(F)cc1` reads 0.1 nM; that for `Cn1cc(Cc2cncnc2)c(=O)nc1SCc1ccc(F)cc1`, 285 nM. `O=C(CCCCCCCSc1nc(=O)c(Cc2cncnc2)cn1CCc1ccccc1)c1ccc(Cl)cc1` returned an IC50 of 34 nM. Same read-out and setting: next, `O=c1nc(SCc2ccc(F)c(F)c2)n(Cc2ccco2)cc1Cc1cncnc1`: 235 nM; `CCCCCCCC(=O)NCCn1cc(Cc2cncnc2)c(=O)nc1SCc1ccc(F)cc1`: 140 nM; `O=c1nc(SCc2ccc(F)cc2)n(CCCCCCCCCc2ccccc2)cc1Cc1cncnc1`: 25 nM. On the same count and under the same terms, next, `O=c1nc(SCc2ccc(F)cc2)n(CCc2cccs2)cc1Cc1cncnc1`: 250 nM.

Consider `O=c1nc(SCc2ccccc2)n(Cc2ccccc2)cc1Cc1cncnc1`, for which half-maximal inhibition (IC50) was put at 450 nM. This IC50 lies about 1.8-fold higher than the previous one. As for `O=c1nc(SCc2ccccc2)n(Cc2cccs2)cc1Cc1cncnc1`, the IC50 stood at 210 nM. Still for that read-out and setting: next, `O=c1nc(SCc2ccccc2F)n(Cc2ccco2)cc1Cc1cncnc1`: 450 nM; `O=c1nc(SCc2ccc(F)cc2)n(Cc2ccco2)cc1Cc1cncnc1`: 300 nM; `O=c1nc(SCc2ccccc2)n(CCc2cccs2)cc1Cc1cncnc1`: 350 nM. For the compound `O=C(Cn1cc(Cc2cncnc2)c(=O)nc1SCc1ccc(F)cc1)NCCCCCCc1ccc(F)cc1`, the IC50 stood at 2 nM. Same read-out and setting: next, `O=c1nc(SCc2ccccc2)n(CCCc2ccccc2)cc1Cc1cncnc1`: 300 nM; `CCCCCCCCN(C)C(=O)Cn1cc(Cc2cncnc2)c(=O)nc1SCc1ccc(F)cc1`: 15 nM. For `CCCCCCCCC=CCCCCCCCCNC(=O)Cn1cc(Cc2cncnc2)c(=O)nc1SCc1ccc(F)cc1`, the IC50 came out at 1 nM. This IC50 is about 15-fold lower than that of the compound before. The same measure, in the same setting: the result for `O=c1nc(SCc2ccccc2)n(CCc2ccccc2)cc1Cc1cncnc1` reads 210 nM; that for `CCCCCCc1ccc(CCn2cc(Cc3cncnc3)c(=O)nc2SCc2ccc(F)cc2)cc1`, 12 nM; that for `CCCCCCCC/C=C/CCCCCCCCNC(=O)Cn1cc(Cc2cncnc2)c(=O)nc1SCc1ccc(F)cc1`, 2 nM. On the same count and under the same terms, next, `O=c1nc(SCc2ccc(Cl)cc2)n(Cc2ccco2)cc1Cc1cncnc1`: 1400 nM; `CCCCCCCNC(=O)Cn1cc(Cc2cncnc2)c(=O)nc1SCc1ccc(F)cc1`: 19 nM. On the same count and under the same terms, the result for `CCCCCCCCNC(=O)Cn1cc(Cc2cncnc2)c(=O)nc1SCc1ccc(F)cc1` reads 7 nM.

Turning to `CCCCNC(=O)CCCCCn1cc(Cc2cncnc2)c(=O)nc1SCc1ccc(F)cc1`, half-maximal inhibition (IC50) required 260 nM. On the same count and under the same terms, next, `O=c1nc(SCc2cccc(F)c2)n(Cc2ccco2)cc1Cc1cncnc1`: 250 nM; `COCCn1cc(Cc2cncnc2)c(=O)nc1SCc1ccccc1`: 1200 nM; `O=c1nc(SCc2ccc(F)c(F)c2)n(CCc2ccccc2)cc1Cc1cncnc1`: 110 nM.

Another assay deals with T2, Platelet-activating factor acetylhydrolase (Homo sapiens) (UniProt Q13093).
T2 sequence (whole entry): T1 sequence (Q13093 whole entry)
In words: Inhibition of Lipoprotein associated phospholipase A2 in human plasma at 100 nM. The assay is classed as cell-free. In a few lines: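 Whole plasma (human, or WHHL rabbit) mixed with compound in DMSO at a single concentration and preincubated 10 min at 37 °C before enzyme assay. Reaction ran 60 s in human plasma and 15 s in rabbit plasma, then stopped with CHCl3/MeOH (2:1). Released [3H]acetate was read by scintillation counting of the aqueous layer after chloroform extraction.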
Usually inhibition stands for how much of the control response was suppressed. Read a high inhibition as strong suppression. On to `O=c1nc(SCc2ccc(F)cc2)n(CCc2ccccc2)cc1Cc1cncnc1`, for which the inhibition was 27%. Same read-out and setting: next, `Cn1cc(Cc2cncnc2)c(=O)nc1SCc1ccc(F)cc1`: 28%.

The compound `O=c1nc(SCc2ccc(F)cc2)n(Cc2ccco2)cc1Cc1cncnc1` displayed an inhibition of 26%.

Values taken from ChEMBL document CHEMBL1132814, “N-1 substituted pyrimidin-4-ones: novel, orally active inhibitors of lipoprotein-associated phospholipase A2” (Bioorg Med Chem Lett, 2000).
